# Assay results as given in ChEMBL document CHEMBL3272327, “Hypocholesterolemic activity of 1,3-bis(substituted phenoxy)-2-propanones” (J Med Chem, 1976).
# Tests used:
# Rattus norvegicus [1] = experiment: Effect on kidney weight in rat at 5 mg/kg/day administered for 16 days measured 24 hrs after last drug dosage relative to total body weight (reference value: 0.92 +/- 0.04%); assay type: ADME, organism-based; conditions: in vivo
# Rattus norvegicus [2] = experiment: Hypocholesterolemic activity in Sprague-Dawley rat assessed as serum cholesterol level at 50 mg/kg/day, po administered via intubation measured on day 4 by Liebermann-Burchard reaction (reference value: 100 +/- 7%); assay type: functional
# Rattus norvegicus [3] = experiment: Effect on kidney weight in rat at 10 mg/kg/day administered for 16 days measured 24 hrs after last drug dosage relative to total body weight (reference value: 0.92 to 0.96%); assay type: ADME, organism-based; conditions: in vivo
# Rattus norvegicus [4] = experiment: Effect on spleen weight in rat at 50 mg/kg/day administered for 16 days measured 24 hrs after last drug dosage relative to total body weight (reference value: 0.55 +/- 0.12%); assay type: ADME, organism-based; conditions: in vivo
# Rattus norvegicus [5] = experiment: Hypocholesterolemic activity in [14C]palmitic acid-treated rat assessed as decrease in 14C fatty acid incorporation into triglyceride fraction in liver at 10 mg/kg/day administered for 1 week by scintillation counting analysis; assay type: functional; design: scale not given: the % may be the effect or the level left
# Rattus norvegicus [6] = experiment: Hypocholesterolemic activity in rat assessed as [14C]cholesterol level in vas deferens at 10 mg/kg/day administered for 1 week measured after 22 hrs on day 7 by scintillation counting analysis (reference value: 0.03 +/- 0.02%); assay type: functional
# Outline: (§1)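 Male rats were dosed orally for 1 week (10 mg/kg/day) or with 1% CMC. On day 7 they received 5 μCi [4-14C]cholesterol orally and were killed after 22 hr. Organs were homogenized (10% in water); 0.1-cc aliquots of homogenate, urine, blood or feces were digested with Protosol. Samples were counted in toluene/Triton X-100 (2:1) scintillant with 0.4% PPO and 0.01% POPOP. Results are % of dose per tissue, N = 6.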
# Rattus norvegicus [7] = experiment: Hypocholesterolemic activity in rat assessed as [14C]palmitic acid level in liver at 10 mg/kg/day administered for 1 week measured after 22 hrs on day 7 by scintillation counting analysis (reference value: 8.06 +/- 1.33%); assay type: functional
# Outline: (§2)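 Male Sprague-Dawley rats on lab chow dosed orally once daily for 1 week at 10 mg/kg/day, suspended in 1% CMC, or given vehicle alone. On day 7, 5 μCi [1-14C]palmitic acid given orally. Killed after 22 hr; organs made into 10% water homogenates. Aliquots of 0.1 cc of homogenate, urine, blood or feces were digested and scintillation counted. Output is % of dose per tissue, N = 6.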
# Rattus norvegicus [8] = experiment: Effect on spleen weight in rat at 5 mg/kg/day administered for 16 days measured 24 hrs after last drug dosage relative to total body weight (reference value: 0.55 +/- 0.12%); assay type: ADME, organism-based; conditions: in vivo
# Rattus norvegicus [9] = experiment: Hypocholesterolemic activity in rat assessed as serum triglyceride level at 10 mg/kg/day administered for 8 days (reference value: 100 +/- 15%); assay type: functional
# Outline: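 Male Sprague-Dawley rats dosed orally at 10 mg/kg/day in 1% CMC. Serum triglycerides were measured with a stat pack kit after 8 days of dosing. Expressed as percent of vehicle control, N = 8; Student's t test.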
# Rattus norvegicus [10] = experiment: Effect on body weight in rat at 50 mg/kg/day administered for 16 days measured on day 16 (reference value: 233 +/- 16 gms); assay type: ADME, organism-based; conditions: in vivo, 384 h
# Outline: (§3)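 Male Sprague-Dawley rats with chow and water ad libitum. Compound suspended in 1% CMC-water and given orally by intubation needle at 11:00 a.m., 1, 5, 10 or 50 mg/kg/day, for 16 days. Body weight (g) recorded on days 0, 7 and 16. N = 8.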
# Rattus norvegicus [11] = experiment: Increase in lipase level in rat serum at 10 mg/kg/day administered for 16 days relative to control; assay type: functional
# Outline: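 Male Sprague-Dawley rats on rodent chow and water ad libitum; compound suspended in 1% CMC-H2O, 10 mg/kg/day by oral intubation, dose set from weekly weights; controls given 1% CMC. Serum lipase measured with a commercial serum lipase kit after 16 days of dosing; value given as percent of control, N = 8; p by Student's t test.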
# Rattus norvegicus [12] = experiment: Effect on lipid content in rat liver at 10 mg/kg/day administered for 16 days (reference value: 100 +/- 16%); assay type: ADME, organism-based; conditions: in vivo, 384 h
# Rattus norvegicus [13] = experiment: Hypocholesterolemic activity in Sprague-Dawley rat assessed as serum cholesterol level at 5 mg/kg/day, po administered via intubation measured on day 4 by Liebermann-Burchard reaction (reference value: 100 +/- 7%); assay type: functional
# Rattus norvegicus [14] = experiment: Effect on heart weight in rat at 50 mg/kg/day administered for 16 days measured 24 hrs after last drug dosage relative to total body weight (reference value: 0.37 +/- 0.04%); assay type: ADME, organism-based; conditions: in vivo
# Rattus norvegicus [15] = experiment: Effect on brain weight in rat at 50 mg/kg/day administered for 16 days measured 24 hrs after last drug dosage relative to total body weight (reference value: 0.67 +/- 0.05%); assay type: ADME, organism-based; conditions: in vivo
# Rattus norvegicus [16] = experiment: Effect on vesicular gland weight in rat at 10 mg/kg/day administered for 16 days measured 24 hrs after last drug dosage relative to total body weight (reference value: 0.10 to 0.11%); assay type: ADME, organism-based; conditions: in vivo
# Rattus norvegicus [17] = experiment: Effect on body weight in rat at 10 mg/kg/day administered for 16 days measured on day 16 (reference value: 233 +/- 16 gms); assay type: ADME, organism-based; conditions: in vivo, 384 h; outline: as §3
# Rattus norvegicus [18] = experiment: Effect on protein content in rat liver at 10 mg/kg/day administered for 16 days (reference value: 100 +/- 6%); assay type: ADME, organism-based; conditions: in vivo, 384 h
# Rattus norvegicus [19] = experiment: Hypocholesterolemic activity in rat assessed as [14C]cholesterol level in testes at 10 mg/kg/day administered for 1 week measured after 22 hrs on day 7 by scintillation counting analysis (reference value: 0.24 +/- 0.17%); assay type: functional, Testis; outline: as §1
# Rattus norvegicus [20] = experiment: Hypocholesterolemic activity in rat assessed as [14C]palmitic acid level in heart at 10 mg/kg/day administered for 1 week measured after 22 hrs on day 7 by scintillation counting analysis (reference value: 0.23 +/- 0.10%); assay type: functional; outline: as §2
# Rattus norvegicus [21] = experiment: Hypocholesterolemic activity in rat assessed as [14C]palmitic acid level in urine at 10 mg/kg/day administered for 1 week measured after 22 hrs on day 7 by scintillation counting analysis (reference value: 3.31 +/- 1.37%); assay type: functional; outline: as §2
# Rattus norvegicus [22] = experiment: Hypocholesterolemic activity in Sprague-Dawley rat assessed as serum cholesterol level at 1 mg/kg/day, po administered via intubation measured on day 4 by Liebermann-Burchard reaction (reference value: 100 +/- 7%); assay type: functional
# Rattus norvegicus [23] = experiment: Hypocholesterolemic activity in [14C]palmitic acid-treated rat assessed as decrease in 14C fatty acid incorporation into cholesterol ester fraction in liver at 10 mg/kg/day administered for 1 week by scintillation counting analysis; assay type: functional; design: scale not given: the % may be the effect or the level left
# Rattus norvegicus [24] = experiment: Effect on vas deferens and epididymis weight in rat at 5 mg/kg/day administered for 16 days measured 24 hrs after last drug dosage relative to total body weight (reference value: 0.22 +/- 0.04%); assay type: ADME, organism-based; conditions: in vivo
# Rattus norvegicus [25] = experiment: Hypocholesterolemic activity in rat assessed as [14C]cholesterol level in blood at 10 mg/kg/day administered for 1 week measured after 22 hrs on day 7 by scintillation counting analysis (reference value: 0.01 +/- 0.01%); assay type: functional; outline: as §1
# Rattus norvegicus [26] = experiment: Hypocholesterolemic activity in rat assessed as [14C]cholesterol level in urine at 10 mg/kg/day administered for 1 week measured after 22 hrs on day 7 by scintillation counting analysis (reference value: 0.14 +/- 0.06%); assay type: functional; outline: as §1
smiles,measurement,setting,value
Cc1ccc(OCC(=O)COc2ccc(C)cc2)cc1,Activity,Rattus norvegicus [1],0.88%
same,Activity,Rattus norvegicus [2],86%
same,Activity,Rattus norvegicus [3],0.93%
same,Activity,Rattus norvegicus [4],0.4%
same,Activity,Rattus norvegicus [5],53%
same,Activity,Rattus norvegicus [6],0.07%
same,Activity,Rattus norvegicus [7],9.26%
same,Activity,Rattus norvegicus [8],0.44%
same,Activity,Rattus norvegicus [9],70%
same,Activity,Rattus norvegicus [10],232 g
same,fold change (FC),Rattus norvegicus [11],2
same,Activity,Rattus norvegicus [12],88%
same,Activity,Rattus norvegicus [13],74%
same,Activity,Rattus norvegicus [14],0.4%
same,Activity,Rattus norvegicus [15],0.83%
same,Activity,Rattus norvegicus [16],0.11%
same,Activity,Rattus norvegicus [17],234 g
same,Activity,Rattus norvegicus [18],102%
same,Activity,Rattus norvegicus [19],0.33%
same,Activity,Rattus norvegicus [20],0.26%
same,Activity,Rattus norvegicus [21],1.82%
same,Activity,Rattus norvegicus [22],75%
same,Activity,Rattus norvegicus [23],46%
same,Activity,Rattus norvegicus [24],0.21%
same,Activity,Rattus norvegicus [25],0.01%
same,Activity,Rattus norvegicus [26],0.94%
